Data taken from ChEMBL document CHEMBL4619820, “Development of Novel AKR1C3 Inhibitors as New Potential Treatment for Castration-Resistant Prostate Cancer” (J Med Chem, 2020).
Calls of active or inactive are those of the source. No cut-off for these calls is given here.

Assays:
CWR22R [1] = assay: Antitumor activity against human 22Rv1 cells xenografted in Balb/c nu/nu athymic mouse assessed as increase in necrotic region in tumor tissue at 100 mg/kg, ip dosed twice per week for 6 weeks by H and E staining dependent light microscopy based histopathological analysis; assay type: functional, organism-based
Outline: (§1)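 Tumor tissue, plus liver, kidney and lung, from xenografted mice given ip 50 or 100 mg/kg; sections stained with hematoxylin and eosin and examined at ×40 for necrotic areas.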

[2] = Toxicity in Balb/c nu/nu athymic mouse xenografted with human 22Rv1 cells assessed as effect on body weight at 100 mg/kg, ip dosed twice per week for 6 weeks […]; assay type: organism-based, CWR22R; conditions: in vivo, 1008 h
Outline: (§2)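 Mice carrying 22Rv1 xenografts received intraperitoneal injections. The vehicle control group had n=15 and each treated dose group had n=10. Average body weights were compared between treated and vehicle-control mice.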

[3] = Toxicity in Balb/c nu/nu athymic mouse xenografted with human 22Rv1 cells assessed as effect on lung histology at 100 mg/kg, ip dosed twice per week for 6 weeks by H and E staining dependent light microscopy based histopathological analysis; assay type: organism-based, CWR22R; conditions: in vivo, 1008 h
Outline: (§3)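 Mice carrying 22Rv1 xenografts were dosed intraperitoneally, with vehicle controls n=15 and treated groups n=10. Tissue sections of kidney, liver and lung were stained with hematoxylin and eosin and examined by light microscopy at ×40 magnification for histopathological changes.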

[4] = Toxicity in Balb/c nu/nu athymic mouse xenografted with human 22Rv1 cells assessed as effect on kidney histology at 100 mg/kg, ip dosed twice per week for 6 weeks by H and E staining dependent light microscopy based histopathological analysis; assay type: organism-based, CWR22R; conditions: in vivo, 1008 h; outline: as §3
CWR22R [5] = assay: Antitumor activity against human 22Rv1 cells xenografted in Balb/c nu/nu athymic mouse assessed as reduction in tumor volume at 100 mg/kg, ip dosed twice per week for 6 weeks; assay type: functional, organism-based
Outline: (§4)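 22Rv1 xenograft mice dosed intraperitoneally with vehicle (control, n=15), 50 mg/kg (n=10) or 100 mg/kg (n=10); tumor size followed over time; body weights recorded.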

CWR22R [6] = assay: Inhibition of pregnenolone-induced cell proliferation of human 22Rv1 cells at 10 to 20 uM pre-incubated for 2 hrs before pregnenolone stimulation for 72 hrs by alamar blue assay; assay type: functional, cell-based
Outline: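 22Rv1 cells (AKR1C3- and AR-expressing) pretreated 2 h with agents, then cultured 72 h with 20 nM pregnenolone; viable cell number given as percent of pregnenolone-free control.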

[7] = target: T1, Aldo-keto reductase family 1 member C3 (Homo sapiens) (UniProt P42330); assay: Inhibition of AKR1C3 in human 22Rv1 cells assessed as as reduction in finasteride-induced metabolism of 4AD into testosterone at 10 to 20 uM pre-incubated for 2 hrs in presence of finasteride before 4AD addition for 24 hrs by EIA; assay type: cell-based; conditions: CWR22R
T1 sequence (whole entry): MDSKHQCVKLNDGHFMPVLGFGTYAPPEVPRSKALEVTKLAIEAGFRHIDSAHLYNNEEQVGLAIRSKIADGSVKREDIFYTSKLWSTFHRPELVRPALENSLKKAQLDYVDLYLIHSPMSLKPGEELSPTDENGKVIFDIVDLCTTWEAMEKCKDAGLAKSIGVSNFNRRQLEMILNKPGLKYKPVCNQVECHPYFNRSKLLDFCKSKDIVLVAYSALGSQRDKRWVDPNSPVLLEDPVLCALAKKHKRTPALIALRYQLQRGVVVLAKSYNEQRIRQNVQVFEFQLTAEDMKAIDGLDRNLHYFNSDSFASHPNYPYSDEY
Outline: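 22Rv1 cells pretreated 2 h with or without 2 μM finasteride and/or inhibitor, then cultured 24 h with 100 nM 4AD; testosterone in cell extracts quantified by EIA and expressed as percent of finasteride-free control.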

PC-3 [8] = conditions: Homo sapiens, at 10 µM
LNCaP = assay: Inhibition of pregnenolone-induced cell proliferation of human LNCAP cells at 10 to 20 uM incubated for 72 hrs by alamar blue assay; assay type: functional, cell-based
Outline: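 LNCaP and androgen-low-sensitive LNCaP-E9 cells pretreated 2 h with inhibitor, then 72 h with 20 nM pregnenolone; viable cells expressed as percent of untreated LNCaP control.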

CWR22R [9] = assay: Induction of apoptosis in human 22Rv1 cells assessed as increase in cleaved PARP level at 10 uM pre-incubated for 2 hrs before addition of pregnenolone for 24 hrs by Western blot analysis; assay type: functional, cell-based
Outline: (§5)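 Apoptotic markers in 22Rv1: 2 h pretreatment with or without 10 μM inhibitor and/or 50 μM enzalutamide, then 24 h 20 nM pregnenolone; Bax/Bcl-2 ratio as percent of control; cleaved caspase-3 also by immunofluorescence with DAPI.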

PC-3 [10] = assay: Inhibition of cell proliferation of human PC3 cells at 10 to 20 uM incubated for 72 hrs by alamar blue assay; assay type: functional, cell-based
Outline: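 PC3 cells (AKR1C3-positive, AR-negative) grown 72 h with or without inhibitor; growth curves of viable cell number compared with inhibitor-free cells.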

[11] = target: T1, Aldo-keto reductase family 1 member C3 (Homo sapiens); assay: Inhibition of AKR1C3 in human 22Rv1 cells assessed as potentiation of abiraterone-induced of ROS generation at 10 uM by DCFH-DA dye based flow cytometric analysis; assay type: cell-based; conditions: CWR22R
Outline: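 22Rv1 cells exposed 3 h to 10 μM inhibitor and/or abiraterone, or 50 μM enzalutamide; intracellular ROS by flow cytometry as DCF-positive cells, percent of vehicle control.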

[12] = target: T1, Aldo-keto reductase family 1 member C3 (Homo sapiens); assay: Inhibition of AKR1C3 in human 22Rv1 cells assessed as potentiation of enzalutamide-induced apoptosis by measuring increase in Bax level at 10 uM pre-incubated for 2 hrs before addition of pregnenolone for 24 hrs by Western blot analysis; assay type: cell-based; conditions: CWR22R; outline: as §5
CWR22R [13] = assay: Inhibition of pregnenolone-induced cell cell cycle changes in human 22Rv1 cells assessed as reduction in S phase accumulation at 10 uM pre-incubated for 2 hrs before pregnenolone stimulation for 24 hrs by propidium iodide staining based flow cytometry; assay type: functional
Outline: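 Cell cycle in 22Rv1: 2 h pretreatment with or without 10 μM inhibitor, then 24 h with 20 nM pregnenolone; G0/G1, S and G2/M fractions determined by flow cytometry.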

[14] = Toxicity in Balb/c nu/nu athymic mouse xenografted with human 22Rv1 cells assessed as effect on body weight at 50 mg/kg, ip dosed twice per week for 6 weeks by H and E staining dependent light microscopy based histopathological analysis; assay type: organism-based, CWR22R; conditions: in vivo, 1008 h; outline: as §2
CWR22R [15] = assay: Antitumor activity against human 22Rv1 cells xenografted in Balb/c nu/nu athymic mouse assessed as reduction in tumor volume at 50 mg/kg, ip dosed twice per week for 6 weeks; assay type: functional, organism-based; outline: as §4
[16] = Toxicity in Balb/c nu/nu athymic mouse xenografted with human 22Rv1 cells assessed as effect on lung histology at 50 mg/kg, ip dosed twice per week for 6 weeks by H and E staining dependent light microscopy based histopathological analysis; assay type: organism-based, CWR22R; conditions: in vivo, 1008 h; outline: as §3
[17] = Toxicity in Balb/c nu/nu athymic mouse xenografted with human 22Rv1 cells assessed as effect on kidney histology at 50 mg/kg, ip dosed twice per week for 6 weeks by H and E staining dependent light microscopy based histopathological analysis; assay type: organism-based, CWR22R; conditions: in vivo, 1008 h; outline: as §3
CWR22R [18] = assay: Antitumor activity against human 22Rv1 cells xenografted in Balb/c nu/nu athymic mouse assessed as increase in necrotic region in tumor tissue at 50 mg/kg, ip dosed twice per week for 6 weeks by H and E staining dependent light microscopy based histopathological analysis; assay type: functional, organism-based; outline: as §1
[19] = Toxicity in Balb/c nu/nu athymic mouse xenografted with human 22Rv1 cells assessed as effect on liver histology at 50 mg/kg, ip dosed twice per week for 6 weeks by H and E staining dependent light microscopy based histopathological analysis; assay type: organism-based, CWR22R; conditions: in vivo, 1008 h; outline: as §3

| Structure (SMILES) | Activity (CWR22R [1]) | Activity [2] | Activity [3] | Activity [4] | Activity (CWR22R [5]) | inhibition (CWR22R [6]) | inhibition [7] | inhibition (PC-3 [8]) | inhibition (LNCaP) | Activity (CWR22R [9]) | inhibition (PC-3 [10]) | inhibition [11] | inhibition [12] | inhibition (CWR22R [13]) | Activity [14] | Activity (CWR22R [15]) | Activity [16] | Activity [17] | Activity (CWR22R [18]) | Activity [19] |
| --- | --- | --- | --- | --- | --- | --- | --- | --- | --- | --- | --- | --- | --- | --- | --- | --- | --- | --- | --- | --- |
| CCc1cccc(NC(=O)c2cc3cccc(O)c3oc2=N)c1 | Active | Non-Toxic | Non-Toxic | Non-Toxic | Active |  |  |  |  |  |  |  |  |  |  |  |  |  |  |  |
| N=c1oc2c(O)cccc2cc1C(=O)Nc1ccc(F)cc1 |  |  |  |  |  | Active | Active | Active | Active | Active | Active | Active | Active | Active |  |  |  |  |  |  |
| Cc1ccc(NC(=O)c2cc3cccc(O)c3oc2=N)cc1 |  |  |  |  |  | Active | Active | Active | Active | Active | Active | Active | Active | Active | Non-Toxic | Active | Non-Toxic | Non-Toxic | Active | Non-Toxic |
